Assay outcomes: PubChem BioAssay, Johns Hopkins Ion Channel Center
Shown are actives, neighbours in structure and some others; about 3.7% of the full set was active somewhere.
KCNK9 inh = KCNK9 potassium channel inhibitors, primary screen, HEK293 cells, thallium flux; Potassium channel subfamily K member 9 (Homo sapiens), Q9NPC2; FluxOR thallium flux fluorescence; active compounds read low; B-score at 10 µM; hit rate 1.2% among 310,000;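 active means ratio B-score over 3 SD below the library mean, with starting fluorescence within 5 SD of its mean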;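 further: negative B-score means less thallium flux so channel inhibition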
KCNQ1 act = potentiators or activators of KCNQ1 channel, primary screen, cell-based, thallium flux, high-throughput; CHO-K1 KCNQ1, thallium flux FluxOR fluorescence; active compounds read high; hit rate 0.35% among 310,000; B-score at 10 µM; AID 2648, 2010; Potassium voltage-gated channel subfamily KQT member 1 (Homo sapiens), P51787;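 active means fluorescence ratio B-score, a plate-corrected score, at least three library SD, with initial intensity B-score within 5 SD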
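Medium – assay buffer, equal DMSO in all wells · Material – CHO-K1 cell line with stable KCNQ1 potassium channel expression · Signal – kinetic FluxOR thallium fluorescence, 10-s 1-Hz baseline, 110-s post-stimulus read · Compound – single concentration per compound, DMSO matched to controls · Schedule – 37 °C overnight plating, 90-min dark dye load, 20-min compound pretreatment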
KCNQ1 block = inhibitors of human KCNQ1 channel, primary screen, cell-based, thallium flux, high-throughput; Potassium voltage-gated channel subfamily KQT member 1 (Homo sapiens), P51787; CHO-K1 KCNQ1, FluxOR thallium flux fluorescence; active compounds read high; B-score at 10 µM; hit rate 1.3% among 310,000;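 active means compounds whose thallium flux B-score, printed positive for inhibition, exceeds three library SD while starting fluorescence stays within three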;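 further: channel opened by potassium depolarization with thallium stimulus after 20 min compound exposure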
hERG rescue = hERG rescue from dofetilide block, primary screen, cell-based, CHO-hERG, FluxOR thallium flux, dofetilide IC70. Voltage-gated inwardly rectifying potassium channel KCNH2 (Homo sapiens), Q12809. dofetilide IC70 present. activation (rescue from dofetilide block), less the hit threshold, % at 10 µM. hit rate 0.51% among 310,000;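 active means activation above the mean of controls blocked by dofetilide plus 5 SD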;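 further: thallium influx through hERG after potassium depolarization seen as dye fluorescence rise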
Kir21 inh = inhibitors of mouse Kir2.1 inward-rectifier potassium channel. HEK293-Kir2.1, FluxOR thallium flux fluorescence; active compounds read low. Inward rectifier potassium channel 2 (Mus musculus), P35561. hit rate 0.85% among 310,000. B-score at 10 µM. AID 1672, 2009;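 active means fluorescence ratio B-score at or below minus 3 SD of library scores, with starting-brightness B-score within 2 SD, cut at about -4.2 in these data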;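 further: channel flux triggered by added potassium and thallium sulfate stimulus; B-score of peak minus minimum fluorescence over baseline after thallium stimulus; more negative B-score means stronger Kir2.1 block with less thallium influx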
KCNK3 inh = human KCNK3 channel inhibitors, primary screen, CHO cells, FluxOR thallium flux, B-score | Potassium channel subfamily K member 3 (Homo sapiens), O14649 | FluxOR fluorescence; active compounds read low | B-score at 10 µM | hit rate 0.84% among 340,000 | AID 602410, 2012;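 active means B-score under library mean minus 4 SD, starting fluorescence ratio at most library mean plus 5 SD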;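 further: more negative B-score means stronger inhibition of thallium flux through KCNK3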
KCNQ1 block val = KCNQ1 potassium channel inhibitors, confirmation, cell-based, Tl flux, duplicate; shares compounds with KCNQ1 block; KCNQ1 cell line, FluxOR thallium flux fluorescence; inhibition, % at 10 µM; hit rate 93% among 1,600;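 active means primary screen active, with duplicate mean exceeding buffer control mean plus 3 SD of buffer wells, cut at about 28% in these data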;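 further: 0% = buffer control ratio and 100% = XE991 inhibitor control ratio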
CHO Tl flux = thallium flux effects in parental CHO cells, counter-screen for KCNQ1 inhibitor project, cell-based, Tl flux; shares compounds with KCNQ1 block; parental CHO-K1, FluxOR thallium flux fluorescence ratio; active compounds read low; zero means no signal rise above baseline; fluorescence ratio (Tl flux) at 10 µM; hit rate 21% among 1,600; AID 588366, 2011;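 active means mean of duplicate thallium-flux fluorescence ratios in parental host cells more than 5 SD below the buffer control mean, cut at about 0.38 in these data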;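 further: ratio is peak minus minimum fluorescence divided by baseline fluorescence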
KCNQ1 APC inh = KCNQ1 channel inhibitors, confirmation, orthogonal assay, cell-based, automated electrophysiology | KCNQ1-CHO cells, automated patch clamp current | calls only at 10 µM | shares compounds with KCNQ1 block | hit rate 20% among 490;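 active means KCNQ1 current drop exceeding 3 SD of negative control wells, seen in both duplicate runs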;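 further: steady state current during a 2 s step from -80 to +40 mV; negative values mean current inhibition and positive values mean potentiation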
KCNQ2 spec = KCNQ2 channel inhibition, selectivity assay for KCNQ1 inhibitor project, cell-based | shares compounds with KCNQ1 block | KCNQ2 cells, FluxOR thallium flux fluorescence | inhibition, % at 10 µM | hit rate 71% among 1,600;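 active means mean percent inhibition of the KCNQ2 thallium signal more than 5 SD above the buffer-only control wells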;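 further: KCNQ2 expressed in CHO cells; 0% = buffer control wells and 100% = XE-991 inhibitor control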
KCNQ1-KCNE1 inh = KCNQ1/KCNE1 channel inhibition, selectivity assay for KCNQ1 inhibitor project, CHO-K1 cells, thallium flux, FluxOR; shares compounds with KCNQ1 block; inhibition, % at 10 µM; FluxOR thallium flux fluorescence; AID 652147, 2013; hit rate 77% among 1,600;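 active means mean percent inhibition of duplicate wells above the buffer-only control mean plus 3 SD of those controls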;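 further: 0% = buffer only wells and 100% = XE-991 inhibitor control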
* = called active by the depositor; i = inactive; . = no result given; + = active, no number.

SMILES	KCNK9 inh	KCNQ1 act	KCNQ1 block	hERG rescue	Kir21 inh	KCNK3 inh	KCNQ1 block val	CHO Tl flux	KCNQ2 spec	KCNQ1-KCNE1 inh	others
CC(C)CCOc1cccc(OCC(=O)Nc2ccncc2)c1	i	i	12*	-14	-0.05	i	106*	0.45	i	40%*	KCNQ1 APC inh=i
CCN(Cc1ccccc1)c1ccc(/C=C(\C#N)c2ccccn2)cc1	i	i	i	-9	-0.92	i	.	.	.	.
O=C1c2cccc3c(O)ccc(c23)C(=O)N1Cc1ccco1	i	i	22*	-56	-16	i	+	0.011*	i	i
CC(C)CCN1C(=O)c2cccc3c(N)ccc(c23)C1=O	i	i	24*	-42	-16	i	+	0.0055*	i	i
CC(C)(C)c1ccc(C2=CSC3=NCCN23)cc1	i	i	7*	-2	-1.6	i	43*	0.46	i	46%*
O=C(CCC(=O)Nc1ccccc1)N/N=C/c1ccc2c(c1)OCO2	i	i	i	-8	1.6	i	.	.	.	.
CN1C2CCC1/C(=C/c1cccn1C)C(=O)/C2=C\c1cccn1C	i	i	17*	-46	-17	i	+	0.14*	i	i
CCOc1ccc(N=C2NC(=O)S/C2=C\c2ccc(N(C)C)cc2)cc1	i	i	10*	-15	-3.3	i	181*	0.42	i	i
O=C(Nc1ccc(C(=O)N2CCCCC2)cc1)C1CC1	.	.	.	.	.	i	.	.	.	.
CCN(CC)c1nc(-c2ccccc2)ncc1S(=O)(=O)c1ccc(C)cc1	i	i	6*	-22	-1.4	i	84*	0.41	80%*	130%*
CSc1nc2ccc(NS(=O)(=O)c3ccc(Cl)s3)cc2s1	i	i	7*	-13	-1.5	i	103*	0.43	i	70%*
CCN(CC)S(=O)(=O)c1cc(C)ccc1NC(=S)Nc1cccnc1	i	i	10*	-13	-0.04	i	68*	0.49	61%*	48%*
CN(C)CCCN(C(=O)c1ccc(C(=O)c2ccccc2)cc1)c1nc2cc3c(cc2s1)OCCO3	i	i	i	-24	-2.8	i	.	.	.	.
Oc1ccccc1N=Nc1ccccc1O	i	i	13*	-12	-0.03	i	62*	0.51	i	i
CCOc1ccc(Cc2c(Cl)nc(N)nc2Cl)cc1	i	i	i	-12	-0.01	i	.	.	.	.
S=C(NCc1ccc(Cl)cc1)Nc1ccncc1	i	i	11*	-21	-0.73	i	144*	0.44	98%*	136%*	KCNQ1 APC inh=+
O=C(CCN1CCc2ccccc2C1)c1ccc2c(c1)OCCO2	i	i	7*	-24	0.02	i	44*	0.38*	70%*	83%*
O/C=c1\ccc2cccc3nc(C(F)(F)F)nc1c23	-7.6*	i	19*	-8	-5.5	i	140*	0.31*	i	i
CCOC(=O)c1ccc(NC(=S)NCCc2ccccc2F)cc1	i	i	8*	-17	1.9	i	84*	0.45	77%*	50%*
O=C(NC1CCCCC1)C(c1ccco1)N(C(=O)C(F)(F)F)C1CC1 (stereo not drawn)	i	i	6*	-9	0	i	74*	0.47	i	100%*
COc1cccc(OCc2cc(C(=O)N3CCN(C(C)=O)CC3)no2)c1	i	i	i	-4	0.02	i	.	.	.	.
CCCCNc1c(-c2ccc(SC(C)CC)c(OC)c2)nc2ccc(Cl)cn12 (stereo not drawn)	.	.	.	.	.	i	.	.	.	.
CN(CC(=O)Nc1ccc(F)cc1)C(=O)c1cn(-c2ccccc2)nc1-c1cccs1	.	.	.	.	.	i	.	.	.	.
Cc1nc(-c2c(C(F)(F)F)noc2-c2ccc(O)cc2O)cs1	i	i	i	-11	-3.7	i	.	.	.	.
Cc1nc(N2CCC(C)CC2)c2c(C)c(C(=O)Nc3ccc4c(c3)OCCO4)sc2n1	i	i	8*	-10	0.01	i	112*	0.42	120%*	92%*	KCNQ1 APC inh=i
SMILES	KCNK9 inh	KCNQ1 act	KCNQ1 block	hERG rescue	Kir21 inh	KCNK3 inh	KCNQ1 block val	CHO Tl flux	KCNQ2 spec	KCNQ1-KCNE1 inh	others
Cc1cccc(-c2c3c(=O)n(C)c(=O)n(C)c3cn2-c2ccc(O)cc2)c1	i	i	6*	-15	0.09	i	76*	0.49	i	96%*
Cc1cn(C2CCCCC2)c(=O)n(-c2ccccc2)c1=O	.	.	.	.	.	i	.	.	.	.
COc1cccc(-c2nn(C)c3sc(C(=O)Nc4ccc5c(c4)OCCO5)cc23)c1	i	i	i	-13	0.63	i	.	.	.	.
O=C(CC1CC2CCC1C2)N1CCN(S(=O)(=O)c2ccccc2F)CC1 (stereo not drawn)	.	.	.	.	.	i	.	.	.	.
CCCCCCn1c(=O)[nH]c2c(c1=O)CCC2	i	i	i	-9	0.46	i	.	.	.	.
O=C(Nc1ccc(S(=O)(=O)N2CCCC2)cc1)C1CCCCC1	i	i	i	-9	1.1	i	.	.	.	.
